Reference: ChEMBL document CHEMBL3272063, “Potential antitumor agents. 13. 4-Methyl-5-amino-1-formylisoquinoline thiosemicarbazone” (J Med Chem, 1976)
Activity calls are given as the source filed them. The rule behind the calls is not given here.

Experiments:
Rattus norvegicus [1] = species on record: Rattus norvegicus; experiment: Inhibition of ribonucleoside-diphosphate reductase in rat hepatoma cells relative to 4-(m-amino)phenyl-2-formylpyridine thiosemicarbazone; format: cell-based
Rattus norvegicus [2] = species on record: Rattus norvegicus; experiment: Inhibition of ribonucleoside-diphosphate reductase in rat hepatoma cells relative to 5-hydroxy-2-formylpyridine thiosemicarbazone; format: cell-based
[3] = Antitumor activity against mouse S180A cells allografted in CD-1 mouse assessed as dose required for maximum increase in mouse survival administered qd for 6 days; format: functional
[4] = Antitumor activity against mouse S180A cells allografted in CD-1 mouse assessed as average survival at maximum effective dose administered qd for 6 days (reference value: 12.6 +/- 0.6 days); format: functional
[5] = Antitumor activity against mouse S180A cells allografted in CD-1 mouse assessed as average survival at maximum effective dose administered qd for 6 days relative to control; format: functional
Mus musculus = experiment: Toxicity in CD-1 mouse allografted with mouse S180A cells assessed as change in body weight at maximum effective dose administered qd for 6 days (reference value: 18.2%); format: organism-based; conditions: 144 h
S180A = experiment: Antitumor activity against mouse S180A cells allografted in CD-1 mouse assessed as increase in mouse survival administered qd for 6 days; format: functional, cell-based
Outline: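 Adult female CD-1 mice given Sarcoma 180 ascites cells taken from a donor mouse carrying a 7-day tumor. Drug dosed once daily for six consecutive days, starting 24 h after implantation, across 5-100 mg/kg/day. Read-out is average survival time, with mice alive at 50 days counted as 50-day survivors. %T/C = treated/control × 100. Value reported at the maximum effective daily dose.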

SMILES | fold change (FC) (Rattus norvegicus [1]) | fold change (FC) (Rattus norvegicus [2]) | Activity [3] | Survival [4] | T/C [5] | Activity (Mus musculus) | Activity (S180A)
Cc1cnc(/C=N/NC(N)=S)c2cccc(N)c12 | 2 | 60 | 10 mg/kg | 38.2 days | 303% | -4.8% | –
NC(=S)N/N=C/c1nccc2ccccc12 | – | – | 40 mg/kg | 39.2 days | 311% | -5.1% | –
Cc1cnc(/C=N/NC(N)=S)c2cccc([N+](=O)[O-])c12 | – | – | – | – | – | – | inactive
N/C(S)=N/N=C/c1ccc(O)cn1 | – | – | 60 mg/kg | 30.4 days | 241% | -3.3% | –
NC(=S)N/N=C/c1nccc2c(N)cccc12 | – | – | 40 mg/kg | 37.3 days | 296% | -8.5% | –
